Assay type in all cases: functional
Experiment [1] concerns K562. Kind of experiment: Anticancer activity against human K562 cells after 48 hrs by sulforhodamine B assay. The following applies: K562, 48 h. The method, boiled down: (§1)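 Full 60-cell-line panel, compounds tested over a five-log dose range. Cells are preincubated on microtiter plates, the agent is added, and cultures run 48 h. The end point is sulphorhodamine B protein staining. GI50 is taken as the concentration giving 50% growth inhibition relative to untreated control cells.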

Experiment [2] deals with SW-620. Briefly: Anticancer activity against human SW620 cells after 48 hrs by sulforhodamine B assay. As to conditions: SW-620, 48 h. In outline:
(§2)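 Cells from the 60-line full panel are preincubated on microtiter plates, then treated across a five-log dose range for 48 h. Growth is read with the protein-binding dye sulforhodamine B. GI50 is the concentration giving 50% growth inhibition relative to untreated control cells.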
(In general: The SRB assay estimates cell density from bound dye.)

Experiment [3] has as its system OVCAR-3. Briefly: Anticancer activity against human OVCAR-3 cells after 48 hrs by sulforhodamine B assay. The following applies: OVCAR-3, 48 h. The method, boiled down: as §1
Experiment [4] concerns NCI-H226. Briefly: Anticancer activity against human NCI-H226 cells after 48 hrs by sulforhodamine B assay. As to conditions: NCI-H226, 48 h. In outline:
as §1

For experiment [5], the system named is OVCAR-4. Kind of experiment: Anticancer activity against human OVCAR4 cells after 48 hrs by sulforhodamine B assay. The following applies: OVCAR-4, 48 h. The method, boiled down:
as §1

The test system of experiment [6] is SN12C. Briefly: Anticancer activity against human SN12C cells after 48 hrs by sulforhodamine B assay. In outline:
as §1

The subject of experiment [7] is SF-539. Briefly: Anticancer activity against human SF539 cells after 48 hrs by sulforhodamine B assay. The following applies: SF-539, 48 h. The method, boiled down: as §1
Experiment [8] deals with IGROV-1. Briefly: Anticancer activity against human IGROV1 cells after 48 hrs by sulforhodamine B assay. The following applies: IGROV-1, 48 h. The method, boiled down:
as §1

For experiment [9], the system named is UACC-257. Kind of experiment: Anticancer activity against human UACC257 cells after 48 hrs by sulforhodamine B assay. As to conditions: UACC-257, 48 h. In outline:
as §2

Experiment [10] relates to OVCAR-8. Briefly: Anticancer activity against human OVCAR8 cells after 48 hrs by sulforhodamine B assay. As to conditions: OVCAR-8, 48 h. In outline: as §1
Experiment [11] deals with U-251. Kind of experiment: Anticancer activity against human U251 cells after 48 hrs by sulforhodamine B assay. As to conditions: U-251, 48 h. In outline: as §2
Experiment [12] deals with TK-10. Kind of experiment: Anticancer activity against human TK10 cells after 48 hrs by sulforhodamine B assay. As to conditions: TK-10, 48 h. In outline:
as §2

The test system of experiment [13] is SK-MEL-28. Kind of experiment: Anticancer activity against human SK-MEL-28 cells after 48 hrs by sulforhodamine B assay. As to conditions: SK-MEL-28, 48 h. The method, boiled down: as §1
Experiment [14] relates to MCF7. Kind of experiment: Anticancer activity against human MCF7 cells after 48 hrs by sulforhodamine B assay. As to conditions: MCF7, 48 h. The method, boiled down: as §1

In general, GI50 refers to the concentration at which growth is held to half of that of the control.

Turning to `Fc1cc(-c2nnc3n2N=C(c2ccc(Cl)cc2Cl)CS3)c(Cl)cc1Cl`, the GI50 in experiment [1] is 47.5 µM; in [2] it was 36.8 µM; in [3], 22.8 µM; in experiment [4], 36.5 µM; in experiment [5], above 100 µM; in experiment [6], 56.4 µM. Also, the GI50 in experiment [7] came to 39.2 µM; in [8], 50.4 µM; in [9], 86 µM; in experiment [10] it was 57.3 µM; in experiment [11], 56.2 µM; in experiment [12], 77.3 µM. The GI50 in experiment [13] came to 40.2 µM; in experiment [14], 31.3 µM.

These data come from ChEMBL document CHEMBL1154616, “Synthesis and antitumor activity studies of some new fused 1,2,4-triazole derivatives carrying 2,4-dichloro-5-fluorophenyl moiety” (Eur J Med Chem, 2009).
